Kir21 block: blocks the mouse Kir2.1 inward-rectifier potassium channel. HEK293-Kir2.1, FluxOR thallium flux fluorescence; active compounds read low. B-score at 10 µM. 310,000 compounds, 0.85% hits. AID 1672;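 active means fluorescence ratio B-score at or below minus 3 SD of library scores, with starting-brightness B-score within 2 SD, cut at about -4.2 in these data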;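 further: channel flux triggered by added potassium and thallium sulfate stimulus; B-score of peak minus minimum fluorescence over baseline after thallium stimulus; more negative B-score means stronger Kir2.1 block with less thallium influx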
hERG protect: hERG (human) protection from proarrhythmic block; Q12809; CHO-hERG, FluxOR thallium flux, dofetilide IC70 present; activation (rescue from dofetilide block), less the hit threshold, % at 10 µM; 310,000 compounds, 0.51% hits; AID 1511;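 active means activation above the mean of controls blocked by dofetilide plus 5 SD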;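 further: thallium influx through hERG after potassium depolarization seen as dye fluorescence rise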
KCNK3 inh: human KCNK3 channel inhibition, primary screen | O14649 | CHO-KCNK3 thallium flux, FluxOR fluorescence; active compounds read low | B-score at 10 µM | 340,000 compounds, 0.84% hits | AID 602410;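 active means B-score under library mean minus 4 SD, starting fluorescence ratio at most library mean plus 5 SD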;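 further: more negative B-score means stronger inhibition of thallium flux through KCNK3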
Target sequence (O14649 whole entry, looked up): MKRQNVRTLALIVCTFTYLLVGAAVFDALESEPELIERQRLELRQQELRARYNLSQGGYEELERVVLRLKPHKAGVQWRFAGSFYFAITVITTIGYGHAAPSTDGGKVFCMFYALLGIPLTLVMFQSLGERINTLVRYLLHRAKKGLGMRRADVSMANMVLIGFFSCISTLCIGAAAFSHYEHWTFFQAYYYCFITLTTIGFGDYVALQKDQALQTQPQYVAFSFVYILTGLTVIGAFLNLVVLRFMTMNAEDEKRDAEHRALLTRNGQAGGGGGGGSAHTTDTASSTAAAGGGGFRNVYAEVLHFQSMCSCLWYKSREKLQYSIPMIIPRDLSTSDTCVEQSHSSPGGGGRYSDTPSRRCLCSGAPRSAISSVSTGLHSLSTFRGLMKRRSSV
KCNQ1 act: potentiators or activators of human KCNQ1 potassium channel | P51787 | CHO-K1 KCNQ1, thallium flux FluxOR fluorescence; active compounds read high | B-score at 10 µM | 310,000 compounds, 0.35% hits | AID 2648;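 active means fluorescence ratio B-score, a plate-corrected score, at least three library SD, with initial intensity B-score within 5 SD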
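Assay system: CHO-K1 cells stably expressing KCNQ1; Medium: assay buffer with matched DMSO; Also added: K+/Tl+ depolarizing stimulus; Dosing: single dose; Timing: dye 90 min, compound 20 min, room temperature; Measured by: kinetic FluxOR thallium fluorescence, 10-s 1-Hz baseline, 110-s post-stimulus read; Read-out: peak-minus-minimum fluorescence over initial fluorescence, negative-control normalized, B-scored.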
KCNQ1 block: human KCNQ1 channel inhibition; P51787; CHO-K1 KCNQ1, FluxOR thallium flux fluorescence; active compounds read high; B-score at 10 µM; 310,000 compounds, 1.3% hits;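 active means compounds whose thallium flux B-score, printed positive for inhibition, exceeds three library SD while starting fluorescence stays within three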;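 further: channel opened by potassium depolarization with thallium stimulus after 20 min compound exposure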
KCNK9 block: inhibitors of human KCNK9 two-pore domain potassium channel | B-score at 10 µM | AID 488922 | 310,000 compounds, 1.2% hits | Q9NPC2 | HEK293 KCNK9, FluxOR thallium flux fluorescence; active compounds read low;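 active means ratio B-score over 3 SD below the library mean, with starting fluorescence within 5 SD of its mean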;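 further: negative B-score means less thallium flux so channel inhibition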
KCNK3 confirm: human KCNK3 channel inhibition, confirmation assay. shares compounds with KCNK3 inh. CHO-KCNK3 thallium flux, FluxOR fluorescence; 0% buffer, 100% carvedilol maximal block. ratio percent of control, % at 10 µM. 2,400 compounds, 99% hits. AID 651638;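 active means ratio percent of control, averaged over triplicates, above buffer control mean plus 5 SD, cut at about 64% in these data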;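 further: ratio is the fluorescence rise from min to max over baseline after thallium stimulus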
KCNK3 uninduced: counter-screen for KCNK3 inhibitors: effect in non-induced cells. non-induced KCNK3 parental cells, FluxOR thallium flux; active compounds read low. 2,400 compounds, 40% hits. AID 651747. thallium flux ratio (lower = more inhibition) at 10 µM. shares compounds with KCNK3 inh;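 active means thallium flux ratio, averaged over three wells, more than 5 SD below the buffer control mean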;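 further: host cells are CHO cells without KCNK3 induction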
Of the large screens only hits and unclear results are named; the others gave an inactive call (follow-up assays come after a bar, where shown). Hits are enriched below; roughly 3.8% of the tested compounds scored in any of these assays.

O=C(OCCCCOC(=O)c1ccccc1)c1ccccc1	none
CC(C)(C)c1ccc(C(=O)NCCC(=O)N2CCN(c3ncccn3)CC2)cc1	KCNK3 inh -12.3 | KCNK3 confirm 86.0 | KCNK3 uninduced inactive
COCCN(C(=O)c1ccco1)c1nc(-c2ccccc2)cs1	KCNK3 inh -10 | KCNK3 confirm 92 | KCNK3 uninduced 0.15
O=C(COC(=O)c1c2c(nc3ccccc13)/C(=C/c1cccc([N+](=O)[O-])c1)CCC2)NC1CCS(=O)(=O)C1 (centres undefined)	none
N#Cc1ccc(CNC(=O)N2CCOCC2)cc1	none
CN1CCN(S(=O)(=O)c2cccc(C(=O)N(C)CC(=O)Nc3ccc(F)c(F)c3F)c2)CC1	none
COCCCN(C(=S)Nc1cc(Cl)cc(Cl)c1)C(C)c1ccncc1 (centres undefined)	none
CCN(CC)S(=O)(=O)c1cc(NC(=O)C(=O)c2c(-c3ccccc3)cc3ccccn23)ccc1C	KCNK3 inh -10.2 | KCNK3 confirm 105.3 | KCNK3 uninduced inactive
COc1ccc(-n2c(SCC(=O)Nc3ccc(C)cc3)nc(O)c(Cc3ccccc3)c2=O)cc1	none
Clc1ccc2nsnc2c1NC1=NCCN1	none
CCOC(=O)c1cnc2ccc(OC)cc2c1Nc1ccc2c(c1)OCCO2	KCNK3 inh -12.2 | KCNK3 confirm 135.0 | KCNK3 uninduced 0.156
O=[N+]([O-])c1ccc(Nc2c3ccccc3nc3ccccc23)cc1	KCNK3 inh -12 | KCNK3 confirm 120 | KCNK3 uninduced 0.15
CC1CCN(c2ccccc2NC(=O)c2cc3ccccc3o2)CC1	KCNK3 inh -9.74 | KCNK3 confirm 105.7 | KCNK3 uninduced inactive
CCOC(=O)N1CCN(c2nc3ccc(C(=O)c4ccccc4)cc3n3cnnc23)CC1	KCNK3 inh -11 | KCNK3 confirm 83 | KCNK3 uninduced inactive
CC(C)n1ncc2c(C(=O)Nc3cccc(C#N)c3)cc(C3CC3)nc21	KCNK3 inh -11.7 (no result: Kir21 block, hERG protect, KCNQ1 act, KCNQ1 block, KCNK9 block) | KCNK3 confirm 117.7 | KCNK3 uninduced 0.132
COCCN(C(=O)COC(=O)/C=C/c1ccc2ccccc2n1)c1c(N)n(Cc2ccccc2)c(=O)[nH]c1=O	KCNK3 inh -12 | KCNK3 confirm 55 | KCNK3 uninduced inactive
CCOC(=O)c1sc2nc(CC(=O)OC)nc(NCc3ccco3)c2c1C	none
C=CCN(CC(O)c1cccc([N+](=O)[O-])c1)C(C)CCc1ccccc1 (centres undefined)	none
CC1Cc2ccccc2N1S(=O)(=O)c1cccs1 (centres undefined)	KCNK3 inh -9.41 | KCNK3 confirm 123.7 | KCNK3 uninduced 0.131
O=C(COC(=O)c1ccc(Br)cc1)NCCc1ccccc1	none
Nn1c(Cc2cccc3ccccc23)nnc1SCCOc1ccc(Br)cc1	none
COc1ccc(OC)c(-c2csc(NC(=O)c3ccccc3F)n2)c1	none
O=[N+]([O-])c1c(C(Cl)Cl)nn(-c2ccccc2)c1N1CCCC1	none
COc1cc(/C=N/O)cc(Br)c1OC	none
CN(C(=O)Nc1ccc(Cl)cc1Cl)[C@H]1c2cc(Br)ccc2OC[C@H]1CO	KCNK3 inh -8.93 | KCNK3 confirm 99.7 | KCNK3 uninduced inactive
COC(=O)c1sccc1NC(=O)c1ccc(C(C)C)cc1	KCNK3 inh -11 | KCNK3 confirm 100 | KCNK3 uninduced inactive

Assay outcomes as filed in PubChem.
